These results are taken from ChEMBL document CHEMBL1132173, “Novel derivatives of 2-pyridinemethylamine as selective, potent, and orally active agonists at 5-HT1A receptors” (J Med Chem, 1999).

Structures are written as SMILES.

The test system of experiment [1] is Rattus norvegicus. Kind of experiment: Induction of lower lip retraction in rat 60 min after administration, effective peroral dose determined in vivo. In kind it is functional. Conditions: po, 1 h. In short, it runs like this: (§1)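 Observed in 10 min windows centred 15 and 60 min post-dose, 10 s each minute, scoring lower lip retraction present or absent (0–10).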

Experiment [2] concerns the target T1, 5-hydroxytryptamine receptor 1A (Homo sapiens, UniProt P08908).
T1 sequence (P08908 whole entry): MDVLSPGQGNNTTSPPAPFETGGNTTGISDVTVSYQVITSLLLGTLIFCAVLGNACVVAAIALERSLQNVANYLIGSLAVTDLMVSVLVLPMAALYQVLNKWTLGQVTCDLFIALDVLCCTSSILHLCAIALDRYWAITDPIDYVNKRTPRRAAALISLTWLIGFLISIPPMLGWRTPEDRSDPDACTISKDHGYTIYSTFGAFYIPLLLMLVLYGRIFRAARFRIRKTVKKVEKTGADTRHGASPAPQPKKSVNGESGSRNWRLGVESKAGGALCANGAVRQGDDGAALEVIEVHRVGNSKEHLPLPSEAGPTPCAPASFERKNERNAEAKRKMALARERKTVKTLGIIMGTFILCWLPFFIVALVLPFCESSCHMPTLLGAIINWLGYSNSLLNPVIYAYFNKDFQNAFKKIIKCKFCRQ
Kind of experiment: In vitro effective concentration required to inhibit forskolin-stimulated cAMP levels in HA7 cells expressing human 5-HT1A receptor. In kind it is functional, cell-based. In short, it runs like this: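 HeLa HA7 cells stably expressing human 5-HT1A, at 80–90% confluency, antibiotic-free for 24 h. Preincubated 10 min at RT in DMEM/10 mM Hepes, then drug at 0.1 nM–100 µM with 100 µM forskolin and 100 µM IBMX for 10 min at RT. Stopped with 0.1 N HCl; cAMP by radioimmunoassay as % of forskolin control; pEC50.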
(In general: cAMP levels reflect the balance of adenylyl cyclase and phosphodiesterase activity.)

In experiment [3] the test system is Rattus norvegicus. Kind of experiment: Effective intraperitoneal dose in vivo in rat after 15 mins to induce lower lip retraction. In kind it is functional. The note with it: ip, 0.25 h. In outline: as §1
Experiment [4] addresses T2, 5-hydroxytryptamine receptor 1A (Rattus norvegicus, UniProt P19327).
T2 sequence (P19327 whole entry): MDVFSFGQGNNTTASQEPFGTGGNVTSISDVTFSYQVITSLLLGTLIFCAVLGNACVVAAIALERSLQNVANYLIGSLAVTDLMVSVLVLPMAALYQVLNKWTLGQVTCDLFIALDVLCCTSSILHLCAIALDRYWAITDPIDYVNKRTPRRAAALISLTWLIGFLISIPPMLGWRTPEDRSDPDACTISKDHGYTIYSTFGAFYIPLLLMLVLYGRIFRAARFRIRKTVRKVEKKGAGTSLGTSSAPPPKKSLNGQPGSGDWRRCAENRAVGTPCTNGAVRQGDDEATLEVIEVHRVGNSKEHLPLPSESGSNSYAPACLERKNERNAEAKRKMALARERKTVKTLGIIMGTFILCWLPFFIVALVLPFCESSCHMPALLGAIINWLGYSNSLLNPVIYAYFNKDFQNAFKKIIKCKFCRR
Kind of experiment: Binding affinity towards 5-hydroxytryptamine 1A receptor in rat cortex using [3H]8-OH-DPAT as a radioligand. In outline:
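Rat tissue membranes, competition against radioligand at 23 °C. Nonspecific binding: 5-HT for 5-HT1A (30 min), (+)-butaclamol for D2 (60 min), phentolamine for α1 (30 min). Tris HCl 50 mM pH 7.4 buffers. Filtration through glass-fibre filters, then scintillation counting. Run in triplicate; IC50 by nonlinear regression; Ki by Cheng–Prusoff; mean pKi of three determinations.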

What is called ED50 is the midpoint of the dose-response relation. Lower therefore signals an effect at a small dose. The term EC50 denotes the concentration needed to bring the measured effect to its halfway point. Read a low EC50 as greater potency. Regarding `CCNc1cccc(CNCC2(F)CCN(C(=O)c3ccc(F)c(Cl)c3)CC2)n1`, the ED50 in the experiment with Rattus norvegicus [1] turned out to be 0.32 mg/kg; in the experiment on Rattus norvegicus [3] it was 0.11 mg/kg. The molecule also showed an EC50 in experiment [2] of 13.2 nM.

In the case of `O=C(c1ccc(Cl)c(Cl)c1)N1CCC(CNCc2cccc(-n3cccn3)n2)CC1`, the concentration for a half-maximal effect (EC50) in experiment [2] is 30.9 nM. In other words, the double-digit nanomolar range.

One may read the Ki as the equilibrium dissociation constant of an inhibitor or competing ligand from its target. Low values mean higher affinity, high ones lower affinity. Turning to `Cc1cc(CNCC2(F)CCN(C(=O)c3ccc(F)c(Cl)c3)CC2)nc(N(C)C)c1`, the affinity in experiment [4], expressed as Ki, was 0.562 nM. Further, the ED50 in the experiment on Rattus norvegicus [1] came to 0.89 mg/kg; with Rattus norvegicus [3] it was 0.32 mg/kg. Further, in experiment [2], the EC50 is 33.1 nM.

Consider `O=C(c1ccc(Cl)c(Cl)c1)N1CCC(CNCc2cccc(-c3cnco3)n2)CC1`, for which, in experiment [2], the EC50 was 2 nM.

`N#CC1(CNCc2cccc(-n3cccn3)n2)CCN(C(=O)c2ccc(Cl)c(Cl)c2)CC1`: the Ki in experiment [4] was 6.92 nM. In experiment [2], this molecule gave an EC50 of 162 nM.

The molecule `O=C(c1ccc(Cl)c(Cl)c1)N1CCC(CNCc2cccc(N3CCC3)n2)CC1` showed an EC50 in experiment [2] of 7.08 nM. In other words, the single-digit nanomolar range.

Take `Cc1ccc(CNCC2(F)CCN(C(=O)c3ccc(F)c(Cl)c3)CC2)nc1-n1cccn1`: in experiment [4], the affinity, expressed as Ki, was 0.447 nM. Further, the ED50 in the experiment with Rattus norvegicus [1] amounted to 1.3 mg/kg; in the experiment on Rattus norvegicus [3] it was 0.32 mg/kg. This molecule also gave an EC50 in experiment [2] of 14.8 nM.

On to `O=C(c1ccc(Cl)c(Cl)c1)N1CCC(CNCc2cccc(-c3ccco3)n2)CC1`, for which the EC50 in experiment [2] was 5.25 nM.

In experiment [4], `Cc1ccc(CNCC2(F)CCN(C(=O)c3ccc(F)c(Cl)c3)CC2)nc1-c1cc[nH]n1` had a Ki of 2.19 nM. Moreover, the ED50 with Rattus norvegicus [1] came to 0.89 mg/kg; with Rattus norvegicus [3] it was 0.32 mg/kg. In experiment [2], this molecule gave an EC50 of 2.75 nM.

Consider `O=C(c1ccc(Cl)c(Cl)c1)N1CCC(CNCc2cccc(-c3cccs3)n2)CC1`, for which the EC50 in experiment [2] is 5.75 nM.

Consider `O=C(c1ccc(Cl)c(Cl)c1)N1CCC(CNCc2ncccc2F)CC1`, for which the Ki in experiment [4] is 15.1 nM. In other words, the double-digit nanomolar range.

`CN(C)c1cccc(CNCC2CCN(C(=O)c3ccc(Cl)c(Cl)c3)CC2)n1` gave an EC50 in experiment [2] of 20.4 nM.

Molecule `O=C(c1ccc(Cl)c(Cl)c1)N1CC=C(CNCc2cccc(-n3cccn3)n2)CC1` showed a Ki in experiment [4] of 6.03 nM. The molecule also showed an EC50 in experiment [2] of 269 nM.

For the molecule `CCc1ccc(CNCC2(F)CCN(C(=O)c3ccc(F)c(Cl)c3)CC2)nc1`, the Ki in experiment [4] was 8.91 nM. Besides, the ED50 was 1.8 mg/kg in the experiment on Rattus norvegicus [1] and 1.3 mg/kg in the experiment on Rattus norvegicus [3]. In experiment [2], this molecule gave an EC50 of 407 nM.

`CC(C)c1ccc(CNCC2(F)CCN(C(=O)c3ccc(F)c(Cl)c3)CC2)nc1` showed a Ki in experiment [4] of 35.5 nM. This counts as double-digit nanomolar.

`O=C(c1ccc(F)c(Cl)c1)N1CCC(F)(CNCc2cccc(-n3cccn3)n2)CC1` had a Ki in experiment [4] of 0.49 nM. The ED50 in the experiment on Rattus norvegicus [1] turned out to be 1.3 mg/kg; in the experiment with Rattus norvegicus [3], 0.32 mg/kg. In experiment [2], this molecule gave an EC50 of 12.3 nM.

As to `COC1(CNCc2cccc(-n3cccn3)n2)CCN(C(=O)c2ccc(Cl)c(Cl)c2)CC1`, affinity in experiment [4] was put at a Ki of 30.2 nM.

In experiment [4], `O=C(c1ccc(Cl)c(Cl)c1)N1CCC(O)(CNCc2cccc(-n3cccn3)n2)CC1` had a Ki of 1.62 nM. The same molecule showed an EC50 in experiment [2] of 39.8 nM.

In experiment [2], `CNc1cccc(CNCC2CCN(C(=O)c3ccc(Cl)c(Cl)c3)CC2)n1` showed an EC50 of 21.9 nM.

In experiment [4], `CCN(CC)c1nc(CNCC2(F)CCN(C(=O)c3ccc(F)c(Cl)c3)CC2)ccc1C` gave a Ki of 1.38 nM. Also, the ED50 in the experiment on Rattus norvegicus [1] is 0.11 mg/kg; in the experiment on Rattus norvegicus [3] it was 0.32 mg/kg. In experiment [2], this molecule gave an EC50 of 28.8 nM.

In the case of `O=C(c1ccc(Cl)c(Cl)c1)N1CCC(CF)(CNCc2cccc(-n3cccn3)n2)CC1`, the Ki in experiment [4] was 9.12 nM. In experiment [2], this molecule showed an EC50 of 309 nM.

Take `O=C(c1ccc(Cl)c(Cl)c1)N1CCC(CNCc2cccc(-c3cc[nH]n3)n2)CC1`: in experiment [2], the midpoint of the response, the EC50, lay at 3.02 nM.

With `CC1(CNCc2cccc(-n3cccn3)n2)CCN(C(=O)c2ccc(Cl)c(Cl)c2)CC1`, the affinity in experiment [4] corresponds to a Ki of 37.2 nM.

For `CNc1cccc(CNCC2(F)CCN(C(=O)c3ccc(F)c(Cl)c3)CC2)n1`, the ED50 in the experiment on Rattus norvegicus [1] was 0.32 mg/kg; with Rattus norvegicus [3], 0.11 mg/kg. In experiment [2], this molecule had an EC50 of 12.6 nM.

For `Cc1ccc(CNCC2(F)CCN(C(=O)c3ccc(F)c(Cl)c3)CC2)nc1N(C)C`, the figures for the ED50 with Rattus norvegicus [1] and in the experiment on Rattus norvegicus [3] were 0.08 mg/kg and 0.04 mg/kg, respectively. The molecule also gave an EC50 in experiment [2] of 3.72 nM.

Consider `Cc1ccc(N(C)C)nc1CNCC1(F)CCN(C(=O)c2ccc(F)c(Cl)c2)CC1`, for which the Ki in experiment [4] was 0.468 nM. The ED50 in the experiment on Rattus norvegicus [1] worked out at 1.3 mg/kg; in the experiment on Rattus norvegicus [3], 0.63 mg/kg. Moreover, it took 47.9 nM to reach a half-maximal effect in experiment [2] (EC50).

On to `O=C(c1ccc(Cl)c(Cl)c1)N1CCC(CNCc2cccc(-c3nccs3)n2)CC1`, for which the EC50 in experiment [2] is 5.01 nM. In other words, the single-digit nanomolar range.

Regarding `O=C(c1ccc(F)c(Cl)c1)N1CCC(F)(CNCc2cccc(-c3cc[nH]n3)n2)CC1`, the ED50 with Rattus norvegicus [1] and in the experiment with Rattus norvegicus [3] was 0.32 mg/kg throughout. Also, in experiment [2], the midpoint of the response, the EC50, lay at 0.724 nM.

In experiment [4], `O=C(c1ccc(Cl)c(Cl)c1)N1CCC(F)(CNCc2ccccn2)CC1` showed a Ki of 5.13 nM. Further, the 50% effect level with Rattus norvegicus [3] (ED50) was put at a dose of 0.11 mg/kg.

`CCNc1nc(CNCC2(F)CCN(C(=O)c3ccc(F)c(Cl)c3)CC2)ccc1C`: in experiment [4], the affinity, expressed as Ki, was 0.148 nM. For the same molecule, the ED50 is 0.45 mg/kg in the experiment on Rattus norvegicus [1] and 0.08 mg/kg in the experiment with Rattus norvegicus [3]. The response in experiment [2] was half-maximal at 8.32 nM (EC50).

As for `Cc1ccc(CNCC2(F)CCN(C(=O)c3ccc(Cl)c(Cl)c3)CC2)nc1`, it took a dose of 0.62 mg/kg to reach the 50% effect level in the experiment on Rattus norvegicus [1] (ED50). The same molecule gave an EC50 in experiment [2] of 20.9 nM.

On to `Cc1ccc(CNCC2(F)CCN(C(=O)c3ccc(F)c(Cl)c3)CC2)nc1` [BEFIRADOL], for which the ED50 in the experiment on Rattus norvegicus [1] was 0.11 mg/kg; with Rattus norvegicus [3], 0.08 mg/kg.
